Published values collected from several papers.
Each line is one published result; the experiments were not run side by side.
RPS6KA4: Ribosomal protein S6 kinase alpha-4 (RPS6KA4, Homo sapiens, UniProt O75676)
RPS6KA4 C-terminal kinase domain: Ribosomal protein S6 kinase alpha-4, C-terminal kinase domain (RPS6KA4, Homo sapiens, UniProt O75676)

O=c1[nH]c2ccccc2n1C1CCN(Cc2ccc(-c3[nH]c4cc5ncnc5cc4nc3-c3ccccc3)cc2)CC1  remaining signal (RPS6KA4; cell-free assay; 0.5 µM): 98.8%
Cn1cc(-c2cc(F)cc(N3CCn4c(cc5c4CCCC5)C3=O)c2CO)cc(Nc2ccc(N3CCN(C4COC4)CC3)cn2)c1=O  inhibition (RPS6KA4; enzyme activity, inhibitor; 0.1 µM): 15%
N#CC1(c2ccccn2)CCN(Cc2cc(C(=O)O)c(=O)n3ccccc23)CC1  remaining binding (RPS6KA4 C-terminal kinase domain; cell-free assay, competition with immobilised ligand; 1 µM): 65%
Cn1cc(-c2cccc(N3CCc4c(sc5c4CC(C)(C)C5)C3=O)c2CO)cc(Nc2ccncn2)c1=O  inhibition (RPS6KA4; enzyme activity, inhibitor; 1 µM): 3%
CC(C)(C)c1cc(C=C(C#N)C#N)cc(Br)c1O  remaining activity (RPS6KA4; enzyme activity, inhibitor; 0.5 µM): 90.9%
Cc1nn(C)cc1-c1nc2c(N3CCN(Cc4ccc(Cl)cc4)CC3)c(Cl)cnc2[nH]1  remaining binding (Ribosomal protein S6 kinase alpha-4, N-terminal kinase domain (RPS6KA4, Homo sapiens, UniProt O75676); binding, competition with immobilised ligand; 1 µM): 62%
Cn1cncc1[C@](O)(COc1ccc(C#N)cc1-c1ccc(OC(F)(F)F)cc1)c1ccc(C#N)cc1  remaining binding (RPS6KA4 C-terminal kinase domain; cell-free assay, competition with immobilised ligand; 1 µM): 76%
Nc1ncc(-c2nc(N3CCOCC3)nc(N3CCOCC3)n2)c(C(F)F)n1  remaining binding (RPS6KA4 C-terminal kinase domain; binding, competition with immobilised ligand; 10 µM): 63%
